Laboratory results published in ChEMBL document CHEMBL5352422, “Development of l-Dopa-containing diketopiperazines as blood-brain barrier shuttle” (Eur J Med Chem, 2022).
Calls of active or inactive are those of the source. The rule behind the calls is not given here.

How the values were obtained:
[1] = Induction of DNA damage in Primary human whole blood cell assessed as 8-OH-dG adducts formation at 250 nM incubated for 24 hrs by […] (reference value: 0.12 to 2.21 pg/ml); type: functional
[2] = Induction of DNA damage in rat Cerebral cortex cell assessed as total DNA damage score at 10 nM incubated for 24 hrs by Comet assay (reference value: 36.8 to 89.2); type: functional, Cerebral cortex neuron
[3] = Induction of DNA damage in rat Cerebral cortex cell assessed as total DNA damage score at 500 nM incubated for 24 hrs by Comet assay (reference value: 36.8 to 89.2); type: functional, Cerebral cortex neuron
[4] = Cytotoxicity against rat Cerebral cortex cell at 10 to 500 nM incubated for 24 hrs by MTT assay; type: toxicity, cell-based; conditions: cerebral cortex neuron, 0.5 µM, dose 10-500 nM
Summary of the method: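 Primary cultures (rat fetal cortical neurons; human whole-blood cultures with phytohemagglutinin) exposed to aqueous compound at 10–500 nM for 24 h at 37 °C. Then incubated with 0.7 mg/mL MTT for 30 min at 37 °C, formazan extracted with isopropanol/formic acid 95:5, read at 560 nm. Control formazan = 100% viability. Mitomycin C 10^-7 M as positive control; n = 4.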

[5] = Antioxidant activity against Primary human whole blood cell assessed as H2O2 equivalent of total oxidative stress at 50 nM incubated for 24 hrs (0.6 to 1.9 micromolequiv/L); type: functional
[6] = Cytotoxicity against rat Cerebral cortex cell at 10 to 500 nM incubated for 24 hrs by LDH assay; type: toxicity, cell-based; conditions: cerebral cortex neuron, 0.5 µM, dose 10-500 nM
Summary of the method: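 Rat fetal cortical neuron or human whole-blood cultures treated 24 h at 37 °C with aqueous compound at 10–500 nM. LDH released into 100 µL of medium measured by kit as the rate of NAD+ reduction (lactate to pyruvate), absorbance increase at 490 nm. Mitomycin C 10^-7 M as positive control; four independent experiments.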

[7] = Stability of the compound in stimulated intestinal fluid at 10 mg/ml pancreatin by measuring half life measured upto 180 mins by HPLC analysis; type: ADME; conditions: simulated intestinal fluid with pancreatin
Summary of the method: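 USP simulated intestinal fluid containing pancreatin, in a 37 °C shaking water bath. Samples at 0, 60, 120 and 180 min were quenched with ice-cold acetonitrile containing 0.5% formic acid, centrifuged at 4 °C for 10 min, filtered and analyzed by HPLC. Means of three experiments ± SD.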

[8] = Induction of DNA damage in rat Cerebral cortex cell assessed as 8-OH-dG adducts formation at 10 nM incubated for 24 hrs by Comet assay (reference value: 0.14 to 1.92 pg/ml); type: functional, Cerebral cortex neuron
[9] = Antioxidant activity against rat Cerebral cortex cell assessed as H2O2 equivalent of total oxidative stress at 500 nM incubated for 24 hrs (0.7 to 2.3 micromolequiv/L); type: functional, Cerebral cortex neuron
[10] = Stability in human plasma assessed as observed rate constant by HPLC method; type: ADME, cell-free
Summary of the method: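 Stock added to 37 °C human plasma diluted with 0.02 M phosphate buffer pH 7.4 to 80% plasma. Aliquots taken over time were quenched with 0.01 M HCl in methanol, centrifuged 5 min at 5000 g, and supernatant analyzed by HPLC-UV. t1/2 and k_obs are means of three experiments ± SD.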

[11] = Effective permeability of compound at 500 uM incubated for 18 hrs by […] method; type: ADME; conditions: read-out: Peff
Summary of the method: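 PAMPA-BBB: donor contained compound at 500 µM final in PBS pH 7.4 with 20% v/v MeOH. Incubated 18 h. Donor and acceptor concentrations measured by HPLC; effective permeability Pe (cm/s) calculated.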

[12] = Stability of the compound in phosphate buffer assessed as chemical hydrolysis by measuring observed rate constant at pH 7.4; type: physicochemical
Summary of the method: (§1)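 Chemical hydrolysis at 37 °C in hydrochloric acid buffer pH 1.2 or phosphate buffer pH 7.4. Remaining compound followed by HPLC with UV detection. t1/2 and k_obs are means of three experiments ± SD.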

[13] = Antioxidant activity against Primary human whole blood cell assessed as trolox equivalent of total antioxidant capacity at 250 nM incubated for 24 hrs (19.3 to 32.5 mmolequiv/L ); type: functional
[14] = Induction of DNA damage in rat Cerebral cortex cell assessed as total DNA damage score at 50 nM incubated for 24 hrs by Comet assay (reference value: 36.8 to 89.2); type: functional, Cerebral cortex neuron
[15] = Induction of DNA damage in Primary human whole blood cell assessed as 8-OH-dG adducts formation at 10 nM incubated for 24 hrs by […] (reference value: 0.12 to 2.21 pg/ml); type: functional
[16] = Genotoxicity in human Lymphocyte assessed as micronuclei formation measured per 1000 cells at 50 nM incubated for 72 hrs giemsa staining based analysis (reference value: 4.5 to 17.9); type: toxicity, cell-based; conditions: 0.05 µM
Summary of the method: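 Human whole-blood lymphocyte cultures with phytohemagglutinin, incubated with compound for 72 h at 37 °C. Cytochalasin B added at 44 h. Cells fixed in ice-cold methanol/acetic acid 1:1, cytospun, Giemsa-stained. At least 1000 binucleated lymphocytes per concentration scored for micronuclei by one observer.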

[17] = Antioxidant activity against rat Cerebral cortex cell assessed as trolox equivalent of total antioxidant capacity at 250 nM incubated for 24 hrs (14.7 to 27.5 mmolequiv/L ); type: functional, Cerebral cortex neuron
[18] = Induction of DNA damage in Primary human whole blood cell assessed as total DNA damage score at 250 nM incubated for 24 hrs by Comet assay (reference value: 35.4 to 77.9); type: functional
[19] = Antioxidant activity against rat Cerebral cortex cell assessed as H2O2 equivalent of total oxidative stress at 10 nM incubated for 24 hrs (0.7 to 2.3 micromolequiv/L); type: functional, Cerebral cortex neuron
[20] = Induction of DNA damage in rat Cerebral cortex cell assessed as 8-OH-dG adducts formation at 100 nM incubated for 24 hrs by […] (reference value: 0.14 to 1.92 pg/ml); type: functional, Cerebral cortex neuron
[21] = Stability of the compound in phosphate buffer assessed as chemical hydrolysis by measuring half life at pH 7.4; type: physicochemical; summary of the method: as §1
[22] = Antioxidant activity against rat Cerebral cortex cell assessed as trolox equivalent of total antioxidant capacity at 100 nM incubated for 24 hrs (14.7 to 27.5 mmolequiv/L ); type: functional, Cerebral cortex neuron
PC-12 = assay: Inhibition of MPP+ induced GSH level in rat PC-12 cells at 100 nM preincubated with compound for 24 hrs followed by MPP+ treatment for 24 hrs by DTNB reagent based analysis; type: functional, cell-based; conditions: time 48.0 hrs
[23] = Genotoxicity in human Lymphocyte assessed as sister chromatid exchange measured per cells at 50 nM incubated for 72 hrs giemsa staining based fluorescence method (reference value: 6.6 to 14.3); type: toxicity, cell-based; conditions: 0.05 µM
[24] = Apparent permeability of the compound across apical side to basolateral side in human Caco-2 cells measured upto 180 mins by HPLC analysis; type: ADME, cell-based
[25] = Induction of DNA damage in Primary human whole blood cell assessed as total DNA damage score at 500 nM incubated for 24 hrs by Comet assay (reference value: 35.4 to 77.9); type: functional
[26] = Antioxidant activity against rat Cerebral cortex cell assessed as trolox equivalent of total antioxidant capacity at 500 nM incubated for 24 hrs (14.7 to 27.5 mmolequiv/L ); type: functional, Cerebral cortex neuron
[27] = Stability of the compound in hydrochloric acid buffer assessed as chemical hydrolysis by measuring half life at pH 1.2; type: physicochemical; summary of the method: as §1

| half-life [7] | Kobs [10] | Papp at 18 h, 500 µM [11] | Kobs [12] | SMILES | Activity [1] | Activity [2] | Activity [3] | Activity [4] | Activity [5] | Activity [6] | Activity [8] | Activity [9] | Activity [13] | Activity [14] | Activity [15] | Activity [16] | Activity [17] | Activity [18] | Activity [19] | Activity [20] | other results |
| --- | --- | --- | --- | --- | --- | --- | --- | --- | --- | --- | --- | --- | --- | --- | --- | --- | --- | --- | --- | --- | --- |
| 0.68 h | 7.22 h⁻¹ | 2.42 ×10⁻⁶ cm/s | 0.022 h⁻¹ | C=CCSC[C@H]1NC(=O)[C@H](Cc2ccc(OC(C)=O)c(OC(C)=O)c2)NC1=O | 0.12 pg/mL | 36.3 | 37.6 | Non-Toxic | 0.7 umolequiv/L | Non-Toxic | 0.14 pg/mL | 0.7 umolequiv/L | 18.8 mmolequiv/L | 36.4 | 0.12 pg/mL | 4.9 | 14.7 mmolequiv/L | 35.7 | 0.7 umolequiv/L | 0.15 pg/mL | half-life [21]: 30.9 h; Activity [22]: 14.4 mmolequiv/L; inhibition (PC-12): inactive; Activity [23]: 6.7; Papp A→B at 3 h [24]: 7.5 ×10⁻⁶ cm/s; Activity [25]: 36.1; Activity [26]: 14.9 mmolequiv/L; half-life [27]: 18.9 h |
| 3.51 h | 0.332 h⁻¹ | 4.88 ×10⁻⁶ cm/s | 0.015 h⁻¹ | C#CCSC[C@H]1NC(=O)[C@H](Cc2ccc(OC(C)=O)c(OC(C)=O)c2)NC1=O | 0.13 pg/mL | 36.9 | 38.1 | Non-Toxic | 0.6 umolequiv/L | Non-Toxic | 0.14 pg/mL | 0.6 umolequiv/L | 19.8 mmolequiv/L | 37.2 | 0.12 pg/mL | 4.8 | 15.4 mmolequiv/L | 35.9 | 0.7 umolequiv/L | 0.14 pg/mL | half-life [21]: 47.5 h; Activity [22]: 15.2 mmolequiv/L; inhibition (PC-12): Active; Activity [23]: 6.8; Papp A→B at 3 h [24]: 17.4 ×10⁻⁶ cm/s; Activity [25]: 36.3; Activity [26]: 14.8 mmolequiv/L; half-life [27]: 134 h |
